Laboratory results taken from ChEMBL document CHEMBL1140369, “Synthesis and SAR of 2-carboxylic acid indoles as inhibitors of plasminogen activator inhibitor-1” (Bioorg Med Chem Lett, 2005).

Tests used:
[1] = target: T1, Plasminogen activator inhibitor 1 (Homo sapiens, UniProt P05121); experiment: Percentage inhibitory activity against Plasminogen activator inhibitor-1 at 25 uM
Summary of the method: (§1)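 Recombinant human PAI-1 with compound, then tPA added; restored tPA cleavage of a chromogenic substrate read spectrophotometrically and reported as % inhibition at single concentration. Buffer pH 6.6: Na2HPO4 50 mM, NaCl 200 mM, EDTA 1 mM, no serum protein.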

[2] = target: T1, Plasminogen activator inhibitor 1; experiment: Percentage inhibitory activity against Plasminogen activator inhibitor-1 at 10 uM; summary of the method: as §1
[3] = target: T1, Plasminogen activator inhibitor 1; experiment: Percentage inhibitory activity against Plasminogen activator inhibitor-1 at 100 uM; summary of the method: as §1
[4] = target: T1, Plasminogen activator inhibitor 1; experiment: Inhibitory concentration against Plasminogen activator inhibitor-1 by antibody assay

T1 sequence (P05121 whole entry): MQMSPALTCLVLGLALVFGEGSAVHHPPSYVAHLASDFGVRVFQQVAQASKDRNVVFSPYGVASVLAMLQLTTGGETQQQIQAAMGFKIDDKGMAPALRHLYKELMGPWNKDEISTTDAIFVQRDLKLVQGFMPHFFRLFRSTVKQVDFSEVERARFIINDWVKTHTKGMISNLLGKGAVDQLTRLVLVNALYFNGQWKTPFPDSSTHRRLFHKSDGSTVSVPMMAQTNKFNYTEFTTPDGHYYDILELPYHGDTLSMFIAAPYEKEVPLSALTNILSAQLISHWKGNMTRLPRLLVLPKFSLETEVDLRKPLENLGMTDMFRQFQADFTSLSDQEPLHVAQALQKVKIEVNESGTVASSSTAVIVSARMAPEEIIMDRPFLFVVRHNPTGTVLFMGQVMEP

Structure (SMILES) | Inhibition [1] | Inhibition [2] | Inhibition [3] | IC50 [4]
CC(C)(C)c1ccc(Nc2ccc3c(c2)c(-c2ccccc2)c(C(=O)O)n3Cc2ccccc2)cc1 | 73% | 45% | – | –
CC(C)(C)c1ccc(S(=O)(=O)Nc2ccc3c(c2)c(-c2ccccc2)c(C(=O)O)n3Cc2ccccc2)cc1 | 82% | 41% | – | –
O=C(Nc1ccc2c(c1)c(-c1ccccc1)c(C(=O)O)n2Cc1ccccc1)Nc1ccc(F)cc1F | 61% | 27% | – | –
CC(C)(C)c1ccc(Nc2ccc3c(c2)c(-c2ccccc2)c(C(=O)O)n3Cc2ccc(-c3ccccc3)cc2)cc1 | 80% | 52% | – | –
O=C(O)c1c(-c2ccccc2)c2cc(NS(=O)(=O)c3ccc(-c4ccccc4)cc3)ccc2n1Cc1ccccc1 | 61% | 44% | – | –
O=C(O)c1c(-c2ccccc2)c2cc(NS(=O)(=O)c3cccc4cccnc34)ccc2n1Cc1ccccc1 | 43% | 8% | – | –
Cc1cccc(Nc2ccc3c(c2)c(-c2ccccc2)c(C(=O)O)n3Cc2ccccc2)c1 | 69% | 24% | – | –
O=C(O)c1c(-c2ccccc2)c2cc(-n3cccc3)ccc2n1Cc1ccccc1 | 69% | 12% | – | –
Cn1c(C(=O)O)c(-c2ccccc2)c2cc(NS(=O)(=O)c3cccc4cccnc34)ccc21 | 1% | 0% | – | –
Cn1c(C(=O)O)c(-c2ccccc2)c2cc(NS(=O)(=O)c3ccc(OC(F)(F)F)cc3)ccc21 | 19% | 0% | – | –
Cn1c(C(=O)O)c(-c2ccccc2)c2cc(NS(=O)(=O)c3ccc(C(C)(C)C)cc3)ccc21 | 46% | 5% | – | –
O=C(O)C(=O)c1cn(Cc2ccccc2)c2ccc(-c3ccc(OC(F)(F)F)cc3)cc12 | 47% | 0% | 83% | –
Cc1ccc(C)n1-c1ccc2c(c1)c(-c1ccccc1)c(C(=O)O)n2Cc1ccccc1 | 83% | 23% | – | –
O=C(Nc1ccc(Cl)c(Cl)c1)c1ccc(CNc2cc([N+](=O)[O-])ccc2C(=O)O)cc1 | 51% | 3% | 74% | 17.8 µM
O=C(Nc1ccc2c(c1)c(-c1ccccc1)c(C(=O)O)n2Cc1ccccc1)c1ccc(F)cc1F | 43% | 24% | – | –
O=C(O)c1cc2cc(NS(=O)(=O)c3ccc(-c4ccccc4)cc3)ccc2n1Cc1ccccc1 | 49% | – | 64% | 63.1 µM
CCCCS(=O)(=O)Nc1ccc2c(c1)cc(C(=O)O)n2Cc1ccccc1 | – | – | 14% | –
Cn1c(C(=O)O)c(-c2ccccc2)c2cc(NS(=O)(=O)c3ccc(-c4ccccc4)cc3)ccc21 | 68% | 11% | – | –
O=C(O)c1cc2cc(NS(=O)(=O)c3ccc(Cl)c(Cl)c3)ccc2n1Cc1ccccc1 | – | – | 62% | –
O=C(O)c1c(-c2ccccc2)c2cc(NS(=O)(=O)c3ccc(OC(F)(F)F)cc3)ccc2n1Cc1ccccc1 | 81% | 33% | – | –
O=C(O)c1c(-c2ccccc2)c2cc(Nc3ccc(-c4ccccc4)cc3)ccc2n1Cc1ccccc1 | 71% | 36% | – | –
O=C(O)c1c(-c2ccccc2)c2cc(NS(=O)(=O)c3ccccc3)ccc2n1Cc1ccc(-c2ccccc2)cc1 | 87% | 79% | – | –
O=C(O)c1cc2cc(NS(=O)(=O)c3ccccc3)ccc2n1Cc1ccccc1 | – | – | 32% | –
